# Only some compounds are listed: those with a hit (about 2.1% of all), similar ones and a draw of the others.
# ARNT-TACC3 inh = disruptors of ARNT/TACC3 protein interaction, primary screen, biochemical, AlphaScreen, single concentration; AlphaScreen His-ARNT PAS-B/GST-TACC3 binding, luminescence; TACC3 fragment carries E629A point mutation; inhibition, % at 9.99 µM; 0.66% of 390,000 active; AID 623870, 2012;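 active = mean inhibition of replicates at least 50% and at least half of replicates each reaching 50%; inconclusive = half or more replicates reach 50% but mean below 50%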;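 note: 0% = complete ARNT plus TACC3 wells and 100% = ARNT alone without TACC3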
# CAL PDZ FP-1 = CAL PDZ peptide-binding inhibitors, primary screen, biochemical, fluorescence polarization, Cer-tagged CAL PDZ, HTS; Golgi-associated PDZ and coiled-coil motif-containing protein (Homo sapiens), Q9HD26; purified CAL PDZ, TMR-peptide fluorescence polarization, 1 h; inhibition, % at 20 µM; 0.02% of 330,000 active; AID 504414, 2011;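 active = highest replicate inhibition of at least 40%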;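 note: plate controls were DMSO neutral control wells for no effect and unlabeled competitor peptide control wells for full effect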
#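 Read-out basis: mP drop reported as inhibition | Assay system: Tagged CAL PDZ protein CerCALP, purified | Benchmarks: Unlabelled peptide for full inhibition, DMSO wells as neutral | Schedule: 1 h incubation at room temperature before polarization reading | Buffer or medium: Sodium phosphate/NaCl buffer pH 7.4 with TCEP, IgG, Thesit | Doses: Single point, 20 µM | Measured by: Fluorescence polarization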
# SR-BI DiI inh = inhibitors of SR-BI mediated HDL lipid uptake, primary screen, ldlA[mSR-BI] cells, fluorescence, single point | Scavenger receptor class B member 1 (Mus musculus), Q61009 | ldlA[mSR-BI] CHO cells, DiI-HDL uptake fluorescence, 3 h | inhibition, % at 12.5 µM | 0.96% of 320,000 active | AID 488896, 2010;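 active = mean replicate inhibition of at least 70% and a set share of replicates each scoring 70 or more; inconclusive = meets just one of the two criteria; inactive = fails both criteria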;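 note: 0% = median of neutral control wells and 100% = median of positive control wells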
# Target sequence (Q61009 whole entry, looked up): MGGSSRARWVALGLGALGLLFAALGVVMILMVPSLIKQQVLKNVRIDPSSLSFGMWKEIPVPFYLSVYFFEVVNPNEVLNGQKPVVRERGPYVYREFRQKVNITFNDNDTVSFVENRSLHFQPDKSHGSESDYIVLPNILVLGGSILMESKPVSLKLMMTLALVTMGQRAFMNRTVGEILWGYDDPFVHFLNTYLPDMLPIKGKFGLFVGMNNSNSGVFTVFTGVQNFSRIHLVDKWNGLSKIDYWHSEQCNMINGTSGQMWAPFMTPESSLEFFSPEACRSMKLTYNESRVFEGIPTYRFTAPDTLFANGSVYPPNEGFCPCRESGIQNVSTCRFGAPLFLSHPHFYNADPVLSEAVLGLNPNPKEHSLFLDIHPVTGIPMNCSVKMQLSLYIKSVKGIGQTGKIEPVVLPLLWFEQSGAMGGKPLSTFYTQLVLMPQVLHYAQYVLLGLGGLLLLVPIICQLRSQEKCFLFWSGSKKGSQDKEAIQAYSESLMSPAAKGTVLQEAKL
# CAL PDZ FP-2 = untagged CAL PDZ binding inhibitors, primary screen, biochemical, fluorescence polarization, HTS | purified CAL PDZ, TMR-peptide fluorescence polarization, 1 h | inhibition, % at 24.9 µM | 0.92% of 300,000 active | AID 602252, 2012;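 active = mean inhibition of at least 30% with at least half of replicates also reaching 30%; inconclusive = no clear call, values can overlap the other calls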;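 note: 0% = DMSO neutral control and 100% = excess unlabeled competitor peptide PRC23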
# SR-BI DiI-HDL act = activators of SR-BI mediated DiI-HDL uptake, primary screen, ldlA[mSR-BI] CHO cells, DiI fluorescence; AID 504775, 2011; 0.096% of 320,000 active; activation, % at 12.5 µM; 3 h; 100 = double the neutral-control signal;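 active = mean replicate activation of at least 60% and every replicate at or above 60%; inconclusive = mean or all-replicate condition met, but not both; inactive = mean below 60% and not all replicates reaching 60%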;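 note: 0% = median plate neutral-control signal and 100% = twice that signal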
#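 material = CHO ldlA[mSR-BI] cells | medium = Ham's F12 with 0.5% BSA, HEPES 25 mM, pH 7.4 | reagent = fluorescent DiI-HDL, 10 µg/mL final | compound dosing = single-point compound dose | incubation = 3 h, 37 °C | measured by = bottom-read fluorescence, 550/595 nm | measure = HDL uptake via cellular fluorescence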
# miR-122 sensor = miR-122 Renilla sensor signal increase in Huh7, primary screen, miR-122 inhibitor project, cell-based, single point, plate reader; Huh7 miR-122 Renilla luciferase sensor, 48 h; neutral wells = 0, positive control = 100; activation (reporter increase), % at 12.5 µM; 0.3% of 340,000 active; AID 602342, 2012;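 active = mean replicate activation score at least 90 and every replicate individually at or above 90; inconclusive = only one of the two criteria met; inactive = neither criterion met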;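 note: higher luciferase means less miR-122 activity so hits act as miR-122 inhibitors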
# * marks the source's active call; other numbers are inactive results; ? = inconclusive; nt = not tested or not shown; + = active, no number; [ ] = dose if it differs, or a comment.
SMILES,ARNT-TACC3 inh,CAL PDZ FP-1,SR-BI DiI inh,CAL PDZ FP-2,SR-BI DiI-HDL act,miR-122 sensor
O=C(O)c1cccc(S(=O)(=O)NNc2ccccc2C(F)(F)F)c1,-3.0,0.1,-1.3,+,1.3,0.6
O=C(COC(=O)Cn1cnc2ccccc2c1=O)NCc1ccccc1,-2.4,-1.7,6.4,-5.6,-6.4,-3.4
O=C(NCC(c1ccco1)N1CCN(c2ccccc2)CC1)C(=O)NC1CCCC1 (stereo not drawn),3.4,0.4,-11.3,nt,11.3,-2.5
C[C@@H]1CN([C@@H](C)CO)C(=O)c2cc(-c3cccc(C#N)c3)cnc2O[C@@H]1CN(C)C(=O)c1cnccn1,-14.9,nt,nt,nt,nt,nt
CCOc1cc(/C=N/NC(=O)c2nnn(-c3nonc3N)c2C)ccc1OCc1ccc(F)cc1,-4.4,-1.8,58.2,-6.0,nt,-1.1
CCOc1ccc(C(=O)NCC(=O)OCc2cc(C(C)=O)ccc2OC)cc1,4.0,-3.4,70.8*,-5.5,-70.8,nt
O=C(Nc1sc2c(c1C(=O)O)CCCCC2)c1ccco1,-4.2,-1.2,-10.5,-3.0,10.5,208.3*
COc1ccccc1NC(=O)c1sc2ncn(CC(=O)N3CCC(C)CC3)c(=O)c2c1C,-0.8,-1.4,4.9,-1.5,-4.9,-1.0
CCN(CC)S(=O)(=O)c1ccc(N2CCc3cc(OC)c(OC)cc3C2)nc1,2.3,-1.1,45.2,50.5*,-45.2,nt
Cc1cc(NC(=O)CSc2ccc3nnc(-c4ccccn4)n3n2)no1,44.8,1.0,-289.1,-6.0,?,-7.0
COc1ccccc1C(=O)NCCC(=O)NCC1CCCCC1,-3.4,5.1,-7.5,79.4*,7.5,-4.3
CC1=NN(C(N)=S)C(=O)C1N=Nc1c(C)n(C)n(-c2ccccc2)c1=O (stereo not drawn),46.6*,0.3,-12.0,-7.6,12.0,7.8
COc1ccc(CCNC/C=C/c2ccccc2)cc1,-3.2,-0.9,-15.4,50.8*,15.4,-4.8
COc1ccc(Cl)cc1N(CC(=O)N(C)C)S(=O)(=O)c1ccc(C)c([N+](=O)[O-])c1,16.3,-0.4,-15.7,nt,15.7,100.8*
COc1ccc(OC)c(NC(=O)NNC(=O)CCCOc2ccc(Cl)cc2C)c1,-4.8,-0.5,43.8,47.8*,-43.8,nt
C[C@@H]1CN([C@@H](C)CO)C(=O)c2cc(NS(=O)(=O)c3cccs3)ccc2O[C@@H]1CN(C)S(=O)(=O)c1cn(C)cn1,2.3,nt,nt,nt,nt,3.2[16.7 µM]
C[C@@H]1CN([C@H](C)CO)C(=O)c2cccc(NS(C)(=O)=O)c2O[C@@H]1CN(C)Cc1ccc(Cl)c(Cl)c1,7.4,nt,nt,nt,nt,20.0[16.7 µM]
Cc1noc(C)c1NC(=O)N[C@@H]1CC[C@@H](CCNC(=O)C2CCC2)O[C@H]1CO,-6.1,nt,nt,nt,nt,nt
O=C(N/N=C/c1cccc([N+](=O)[O-])c1)c1ccc(Br)cc1,4.8,-2.1,46.5,-2.0,-46.5,nt
Cc1cccc(C(=O)c2c(N)sc3c2CCCC3)c1,-2.5,-2.2,64.6,-1.8,-64.6,11.3
C[C@@H]1CN([C@@H](C)CO)C(=O)c2cc(NC(=O)C3CCCCC3)ccc2O[C@@H](C)CCCCO[C@H]1CN(C)Cc1ccc(C(F)(F)F)cc1,2.1,nt,nt,nt,nt,-15.7[16.7 µM]
COc1cc([N+](=O)[O-])cc(/C=N/NC(=O)Cn2nccc2C)c1O,70.7*,-3.3,nt,-3.0,nt,-6.2
Cc1ccc(-c2cc(C(=O)NCCc3ccc(S(N)(=O)=O)cc3)c3ccccc3n2)cc1,-0.5,-1.4,85.7*,-2.7,-85.7,nt
O=C(Nc1ccc(F)cc1)Nc1ccc2c(c1)[C@H]1C[C@H](CC(=O)N3CCCCC3)O[C@H](CO)[C@H]1O2,-6.7,nt,nt,nt,nt,2.9[16.7 µM]
Cc1nn(-c2cccc(Cl)c2)c2nc(C(F)(F)F)[nH]c(=O)c12,-4.1,-2.1,4.5,43.2*,-4.5,nt
SMILES,ARNT-TACC3 inh,CAL PDZ FP-1,SR-BI DiI inh,CAL PDZ FP-2,SR-BI DiI-HDL act,miR-122 sensor
CN1/C(=C/C(=S)NC(=O)C2(C)CC2(Cl)Cl)C(C)(C)c2ccccc21 (stereo not drawn),47.8*,0.4,46.8,nt,-46.8,2.4
CC(=O)c1c(C)[nH]c(C(=O)OCC(=O)c2ccc3c(c2)NC(=O)CO3)c1C,-2.0,-0.6,38.5,81.2*,-38.5,15.9
C/C=C/c1ccc2c(c1)O[C@H](CN(C)Cc1ccc(C(=O)O)cc1)[C@H](C)CN([C@@H](C)CO)S2(=O)=O,-1.3,nt,nt,nt,nt,15.1[16.7 µM]
CCOC(=O)C1CCN(C(=O)c2ccc(OCC(=O)Nc3ccc(OCC)cc3)c(OC)c2)CC1,0.2,0.7,83.5*,-2.5,-83.5,nt
CCOC(=O)C1=C(CN2CCN(C(=O)c3ccco3)CC2)NC(=O)NC1c1ccc(OC(C)C)cc1 (stereo not drawn),3.3,-2.2,78.1*,-2.8,-78.1,-1.7
CCN(CC)C(=O)/C(=C/c1ccc2c(c1)OCO2)NC(=O)c1ccc(Br)cc1,13.0,-2.7,74.7*,-1.8,-74.7,nt
C[C@H](CO)N1C[C@H](C)[C@H](CN(C)S(=O)(=O)c2ccc(Cl)cc2)Oc2c(NS(=O)(=O)c3cn(C)cn3)cccc2C1=O,-7.2,nt,nt,nt,nt,-5.4[16.7 µM]
COc1cc(/C=N/NC(=O)CC#N)ccc1Oc1nc(Cl)ncc1F,0.6,-0.3,82.0*,1.3,-82.0,nt
O=C1CSC(=S)N1/N=C/c1cccnc1,38.9*,-0.1,-21.3,-4.6,21.3,9.9
C[C@@H]1CN([C@H](C)CO)C(=O)c2cc(NC(=O)c3ccncc3)ccc2O[C@@H]1CN(C)S(=O)(=O)c1ccc(Cl)cc1,-1.4,nt,nt,nt,nt,179.1*[16.7 µM]
COc1ccc(-c2nc(N)ncc2-c2ccc(OC)c(OC)c2)c(O)c1,-11.9,nt,nt,58.9*,nt,nt
CC1=CC2(C#N)C3(N=C(N)C2(C#N)C(c2ccccc2)N1)OCCO3 (stereo not drawn),-4.5,-1.1,-7.1,-1.1,7.1,1.6
N#CC(c1nc2ccccc2nc1N1CCCC1)S(=O)(=O)c1ccccc1 (stereo not drawn),20.5,-0.7,-39.8,nt,39.8,16.6
CCC(=O)Nc1ccc2c(c1)C(=O)N(C)C[C@@H](OC)[C@H](C)CN(C(=O)c1ccncc1)[C@@H](C)CO2,-6.6,nt,nt,nt,nt,5.9[16.7 µM]
Cc1nn(-c2ccc(N3CCCCC3)nn2)c(C)c1CCC(=O)Nc1cc(F)ccc1F,5.9,-0.1,72.5*,3.5,-72.5,-7.6
CCn1c2ccccc2c2cc(NC(C)=O)ccc21,-5.8,-1.3,4.5,-0.5,-4.5,8.5
CCOC(=O)N1CCN(C(=O)c2ccc3c(c2)N(C)C(=O)/C(=C\c2ccc(OCC)c(OC)c2)S3)CC1,10.0,-1.0,55.7,-4.7,-55.7,-8.8

# Source: PubChem BioAssay (Broad Institute)
